Data from ChEMBL document CHEMBL3098095, “Synthesis and biological properties of thiazole-analogues of pyochelin, a siderophore of Pseudomonas aeruginosa” (Bioorg Med Chem Lett, 2014).
pKi: −log10 of the molar value. Calls of active or inactive are those of the source. The calls are words filed in the database; no cut-off is given here.

Legend:
[1] = system: Pseudomonas aeruginosa; experiment: Induction of iron uptake in Pseudomonas aeruginosa PAD07 at 100 nM; type: functional, organism-based
Procedure, shortened: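 PAD07 P. aeruginosa cells lacking endogenous siderophores, OD600 1, incubated at 37 °C with 100 nM of the 55Fe(III)-loaded compound. Aliquots taken at several times were centrifuged, and cell-pellet 55Fe was measured as iron transported. Repeated with the protonophore CCCP at 0 °C to check TonB-dependent uptake versus passive diffusion.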

[2] = target: T1, Fe(3+)-pyochelin receptor (Pseudomonas aeruginosa (strain ATCC 15692 / PAO1 / 1C / PRS 101 / LMG12228), UniProt P42512); experiment: Displacement of Pch-55Fe(III) from Pseudomonas aeruginosa PAD07 FptA after 1 hr in presence of CCCP; conditions: for pKi: read-out: Ki
T1 sequence (P42512 whole entry): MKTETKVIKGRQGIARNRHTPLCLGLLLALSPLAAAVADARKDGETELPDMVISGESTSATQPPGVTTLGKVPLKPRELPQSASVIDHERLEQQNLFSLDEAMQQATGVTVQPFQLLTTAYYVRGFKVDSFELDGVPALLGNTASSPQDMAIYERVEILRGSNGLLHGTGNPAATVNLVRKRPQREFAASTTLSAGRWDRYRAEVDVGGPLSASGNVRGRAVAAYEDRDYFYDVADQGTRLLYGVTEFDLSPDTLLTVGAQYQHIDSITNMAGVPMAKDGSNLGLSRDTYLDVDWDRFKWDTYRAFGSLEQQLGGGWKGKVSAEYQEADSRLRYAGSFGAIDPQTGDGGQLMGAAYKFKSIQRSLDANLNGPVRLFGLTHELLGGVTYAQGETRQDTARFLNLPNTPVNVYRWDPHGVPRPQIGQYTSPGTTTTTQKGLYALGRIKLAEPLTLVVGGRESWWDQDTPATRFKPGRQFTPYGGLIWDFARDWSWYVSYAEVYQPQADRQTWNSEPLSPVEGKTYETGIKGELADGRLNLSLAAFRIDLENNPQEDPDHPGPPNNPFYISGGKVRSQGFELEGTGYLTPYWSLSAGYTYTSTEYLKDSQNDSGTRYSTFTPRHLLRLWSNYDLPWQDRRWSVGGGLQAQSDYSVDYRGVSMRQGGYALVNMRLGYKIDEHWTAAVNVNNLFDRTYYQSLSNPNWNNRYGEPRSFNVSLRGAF
Procedure, shortened: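 PAD07 P. aeruginosa (mutant lacking pyochelin and pyoverdine), OD600 0.3, held 1 h at 0 °C in 50 mM Tris–HCl pH 8.0 with 200 µM CCCP to block uptake. Tracer 1 nM Pch-55Fe(III) competed by the Fe(III)-loaded compounds over […] range. Inhibition constant (Ki) derived from the competition.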

Row | Structure (SMILES) | Activity [1] | pKi [2] | Ki [2]
1 | CN1[C@@H]([C@H]2CSC(c3ccccc3O)=N2)SC[C@H]1C(=O)O | Active | 8.66 | 
2 | CN1[C@@H](c2csc(-c3ccccc3O)n2)SC[C@H]1C(=O)O | Active | 8.01 | 
3 | COc1ccccc1-c1nc(C2SC[C@@H](C(=O)O)N2C)cs1 (mixture of isomers) | inactive |  | Not Active
4 | CN1C(c2csc(-c3ccc(O)cc3O)n2)SC[C@H]1C(=O)O (mixture of isomers) | Active | 8.19 | 
5 | COc1cc(O)ccc1-c1nc(C2SC[C@@H](C(=O)O)N2C)cs1 (mixture of isomers) | inactive |  | Not Active
6 | CN1C(c2csc(-c3ccc(N)cc3O)n2)SC[C@H]1C(=O)O (mixture of isomers) | Active | 7.95 | 
7 | CN1C(c2csc(-c3cc(N)ccc3O)n2)SC[C@H]1C(=O)O (mixture of isomers) | inactive |  | Not Active
8 | COc1ccc(N)cc1-c1nc(C2SC[C@@H](C(=O)O)N2C)cs1 (mixture of isomers) | inactive | 6.34 | 
9 | COc1ccc(F)cc1-c1nc(C2SC[C@@H](C(=O)O)N2C)cs1 (mixture of isomers) | inactive | 5.84 | 
